Measured values published in article PMC4257570 (Basic & Clinical Pharmacology & Toxicology, 2014).
Where “and” joins values, the source holds several entries; their conditions need not be identical. Identical values can stand only once.

Key:
[1] = ref unpublished data; cited from earlier work
[2] = Population pharmacokinetic analysis; assay type: in vivo, human
How it was run: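 Oral doses were 2.5–75 mg single and 2.5–60 mg/day multiple; only vortioxetine-alone data from interaction studies were used. Models were two-compartment with lag time and first-order absorption and elimination (one- and three-compartment also tested). Covariates, including CYP genotype-inferred metaboliser status, were added forward then deleted backward. Bootstrap gave 95% CIs.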

[3] = cited from earlier work
[4] = no reference given; cited from earlier work
[5] = cited from earlier work; remark: listed apart in the source
[6] = non-compartmental analysis, healthy young subjects

Cc1cc(C(=O)O)ccc1Sc1ccccc1N1CCNCC1 [Lu AA34443, 3-methyl-4-(2-piperazine-1-yl-phenylsulfanyl)-benzoic acid]
Crossing of the blood–brain barrier [1]: incapable of crossing the blood–brain barrier

Br.Cc1ccc(Sc2ccccc2N2CCNCC2)c(C)c1 [vortioxetine, 1-[2-(2,4-dimethyl-phenylsulfanyl)-phenyl]-piperazine hydrobromide]
CL/F of CYP2C19 EMs relative to PMs ([2]; CYP2C19 EM vs PM): 1.4 times
Oral clearance (CL/F), estimate ([2]; CYP2D6-inferred extensive metabolisers (EM), final model): 34.1 L/h
Oral clearance (CL/F), estimate ([2]; CYP2D6-inferred intermediate metabolisers (IM), final model): 26.6 L/h
Oral clearance (CL/F), estimate ([2]; CYP2D6-inferred poor metabolisers (PM), final model): 18.1 L/h
Oral clearance (CL/F), estimate ([2]; CYP2D6-inferred ultra metabolisers (UM), final model): 52.9 L/h
CL/F of CYP2D6 extensive metabolisers relative to poor metabolisers ([2]; CYP2D6 EM vs PM): 1.9 times
Oral clearance (CL/F), population mean ([2]; all healthy subjects, oral dosing, from the base model): 32.7 L/h and 33 L/h
Absorption rate constant (ka), estimate ([2]; final model): 0.142 h⁻¹
Interindividual variability (IIV) of CL/F ([2]; final model): 42%
Interindividual variability (IIV) of V2/F ([2]; final model): 31%
Interindividual variability (IIV) of ka ([2]; final model): 51%
Lag-time (ALAG), estimate ([2]; final model): 0.781 h
Volume of distribution, peripheral comp (V3/F), estimate ([2]; final model): 661 L
Age on CL/F ([2]; final model, covariate effect): 0.277 L/hr/yr
Height on V2/F ([2]; final model, covariate effect): 17.4 L/cm
half-life ([2]; human, plasma, im, Estimated mean t1/2, CYP2D6-inferred metabolic status IM): 73 h
Vd/F ([2]; human, plasma, oral): 1970 L
half-life ([2]; human, plasma, oral, Estimated mean t1/2, CYP2D6-inferred metabolic status EM): 60 h
half-life ([2]; human, plasma, oral, Estimated mean t1/2, CYP2D6-inferred metabolic status PM): 104 h
half-life ([2]; human, plasma, oral, Estimated mean t1/2, CYP2D6-inferred metabolic status UM): 42 h
V2/F, population mean ([2]; men, sex as only covariate): 1940 L
Sum of the central and peripheral volumes of distribution (V2/F + V3/F) ([2]; population mean, oral administration): 2600 L
Higher exposure in a subject compared with the population mean ([2]; subject vs population mean of 44 years): ≤ 40%
CL/F, population mean ([2]; women, sex as only covariate): 30 L/h
V2/F, population mean ([2]; women, sex as only covariate): 1810 L
Change of CL/F of vortioxetine when co-administered with bupropion ([3]; bupropion (CYP2D6 inhibitor)): reduced approximately by half
Increase of vortioxetine exposure with co-administration of bupropion ([3]; bupropion (CYP2D6 inhibitor)): approximately 2 fold
Decrease of AUC of vortioxetine with co-administration of rifampicin ([3]; rifampicin (broad CYP inducer)): 72%
Effect of co-administration of omeprazole on vortioxetine steady-state exposure ([3]; single dose of omeprazole (CYP2C19 inhibitor)): no effects
Renal clearance [4]: negligible
Absolute bioavailability for oral administration [5]: 75%
Clearance (oral clearance) [5, 6]: 47 L/h
Elimination half-life [5, 6]: 57 h
